Results on seven compounds are retold here after ChEMBL document CHEMBL4732244, “A new class of α-ketoamide derivatives with potent anticancer and anti-SARS-CoV-2 activities” (Eur J Med Chem, 2021).

Data set [1] relates to RPMI-8226. Briefly: Anticancer activity against human RPMI8226 cells assessed as cell viability measured after 72 hrs by MTT assay. The data set is classed as functional, cell-based. As to conditions: RPMI-8226, 72 h. In a few lines: (§1)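 MTS growth assay after 72 h compound exposure. RPMI8226 (1×10^4/well), THP-1 and Ramos (5×10^4/well) were cultured in RPMI 1640 with 10% FBS. MGC-803, HeLa and SW480 (5×10^3/well) were cultured in DMEM with 10% FBS. All at 37 °C, 5% CO2. MTS was added for 3 h at 37 °C and OD read at 490 nm. IC50 from 7 concentrations; triplicate wells, three independent experiments.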
Background: Formazan colour is commonly taken as a measure of viable cells.

The test system of data set [2] is MGC-803. As to the kind of experiment: Anticancer activity against human MGC-803 cells assessed as cell viability measured after 72 hrs by MTT assay. The data set is classed as functional, cell-based. As to conditions: MGC-803, 72 h. In outline:
as §1

The test system of data set [3] is Ramos. As to the kind of experiment: Anticancer activity against human Ramos cells assessed as cell viability measured after 72 hrs by MTT assay. The data set is classed as functional, cell-based. In a few lines: as §1
Data set [4] relates to THP-1. Briefly: Anticancer activity against human THP-1 cells assessed as cell viability measured after 72 hrs by MTT assay. Format: functional, cell-based. As to conditions: THP-1, 72 h. In a few lines: as §1
In data set [5] the test system is SW480. Briefly: Anticancer activity against human SW480 cells assessed as cell viability measured after 72 hrs by MTT assay. Format: functional, cell-based. As to conditions: SW480, 72 h. In a few lines: as §1
The test system of data set [6] is HeLa. Briefly: Anticancer activity against human HeLa cells assessed as cell viability measured after 72 hrs by MTT assay. The data set is classed as functional, cell-based. In outline:
as §1

Data set [7] deals with SARS-CoV-2. As to the kind of experiment: Antiviral activity against SARS coronavirus 2 infected in Vero E6 cells assessed as plague reduction measured after 1 hr. The data set is classed as functional, organism-based. As to conditions: Severe acute respiratory syndrome coronavirus 2, Vero C1008, 1 h.
Data set [8] in a line: Cytotoxicity in African green monkey Vero E6 cells assessed as reduction in cell viability after 48 hrs by Celltiter Glo luminescent assay. The data set is classed as cell-based. Conditions: chlorocebus aethiops, vero e6, 48 h. In a few lines: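 CellTiter-Glo viability: Vero E6 cells at 2 × 10^4 cells/well were exposed to serially diluted compound for 48 h. Luminescence was read 10 min after substrate addition. CC50 was derived by curve fitting.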

One may read the IC50 as the concentration needed to halve the response being measured. Regarding `CC(=O)c1cccc(NC(=O)C(=O)[C@H](CC(C)C)NC(=O)[C@H](Cc2c[nH]c3ccccc23)NC(=O)[C@H](CC(C)C)NC(=O)OCc2ccccc2)c1`, the IC50 in data set [1] was 91 nM; in data set [2], 88.8 nM; in data set [3], 38.4 nM; in data set [4], 78.1 nM; in data set [5] it was 94.2 nM.
For `COc1cc(NC(=O)C(=O)[C@H](CC(C)C)NC(=O)[C@H](CC(C)C)NC(=O)[C@H](CC(C)C)NC(=O)OCc2ccccc2)cc(OC)c1`, the half-maximal inhibitory concentration (IC50) is 37.6 nM in data set [1]; 68.5 nM in data set [2]; 26.9 nM in data set [3]; 70.7 nM in data set [4]; 72.5 nM in data set [5]; 120 nM in data set [6].
Consider `COc1ccc(C[C@H](NC(=O)[C@H](C)NC(=O)c2ccc(-c3ccccc3)cc2)C(=O)N[C@@H](CC(C)C)C(=O)C(=O)Nc2ccccc2)cc1`, for which the IC50 in data set [1] was found to be 455 nM; in data set [2], 2020 nM; in data set [3], 464 nM; in data set [4] it was 568 nM; in data set [5] it was 2440 nM; in data set [6], 8700 nM.
With `COc1ccc(C[C@H](NC(=O)[C@H](C)NC(=O)c2ccc(-c3ccc(C(C)=O)cc3)o2)C(=O)N[C@@H](CC(C)C)C(=O)C(=O)Nc2ccccc2)cc1`, the half-maximal inhibitory concentration (IC50) in data set [1] came to 475 nM; in data set [2], 1160 nM; in data set [3], 428 nM; in data set [4], 475 nM; in data set [5] it was 2000 nM; in data set [6], 3200 nM.
Consider `CCc1cccc(NC(=O)C(=O)[C@H](CC(C)C)NC(=O)[C@H](CC(C)C)NC(=O)[C@H](CC(C)C)NC(=O)OCc2ccccc2)c1`, for which the half-maximal inhibitory concentration (IC50) in data set [1] stood at 40.4 nM; in data set [2], 78.5 nM; in data set [3], 45.7 nM; in data set [4], 71.1 nM; in data set [5], 82.9 nM; in data set [6], 212 nM.
Usually EC50 stands for the midpoint of the concentration-response curve. `COc1ccc(C[C@H](NC(=O)[C@H](C)NC(=O)CN2CCOCC2)C(=O)N[C@@H](Cc2ccccc2)C(=O)C(=O)Nc2ccccc2)cc1`: the EC50 in data set [7] was 1280 nM. Moreover, the Activity result in data set [8] is given as “Non-Toxic”.
As to `CC(C)C[C@H](NC(=O)OCc1ccccc1)C(=O)N[C@@H](CC(C)C)C(=O)N[C@@H](CC(C)C)C(=O)C(=O)Nc1ccccc1`, the IC50 stood at 67.8 nM in data set [1]; 119 nM in data set [2]; 53.6 nM in data set [3]; 88.1 nM in data set [4]; 106 nM in data set [5]; 288 nM in data set [6].
